Values after ≈ are worked out from the molar mass of the structure shown.
Assays:
[1] = test system: MCF7; test: Cytotoxicity against vinblastine-sensitive human MCF7 cells after 72 hrs by SRB assay; format: functional, cell-based; settings: MCF7, 72 h
In short: (§1)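 Log-phase cells in RPMI 1640 + 10% FBS, 37 °C, 5% CO2, exposed in triplicate to 0.2−25 μg/mL test sample for 72 h. Growth read by sulforhodamine B. IC50 = concentration giving 50% inhibition of control growth, taken from a semilog plot of concentration against % growth inhibition. Vinblastine served as positive control. Resistant line MCF-7/Vin was kept with or without 0.192 μg/mL vinblastine.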

[2] = test system: MCF7; test: Cytotoxicity against drug-sensitive human MCF7 cells after 72 hrs by SRB assay; format: functional, cell-based; settings: MCF7, 72 h; in short: as §1
[3] = test system: MCF7; test: Cytotoxicity against vinblastine-reasistant human MCF7 cells after 72 hrs by SRB assay; format: functional, cell-based; settings: MCF7, 72 h; in short: as §1
[4] = test system: MDR; test: Inhibition of MDR in vinblastine-resistant human MCF7 cells assessed as decrease in vinblastine IC50 at 25 ug/mL after 72 hrs by SRB assay; format: cell-based
In short: (§2)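 Vinblastine (0.00064−10 μg/mL) was given with or without glycolipid at 25 or 5 μg/mL for 72 h at 37 °C, 5% CO2, then read by SRB assay. Vinblastine IC50 came from a semilog plot. Reversal fold = IC50 of vinblastine alone / IC50 with glycolipid. Reserpine 5 μg/mL served as positive control. Values are mean ± SD of three independent experiments.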

[5] = test system: MDR; test: Inhibition of MDR in vinblastine-sensitive human MCF7 cells assessed as decrease in vinblastine IC50 at 25 ug/mL after 72 hrs by SRB assay; format: cell-based; in short: as §2
[6] = test system: MDR; test: Inhibition of MDR in drug-sensitive human MCF7 cells assessed as decrease in vinblastine IC50 at 25 ug/mL after 72 hrs by SRB assay; format: cell-based; in short: as §2
[7] = test system: MDR; test: Inhibition of MDR in vinblastine-resistant human MCF7 cells assessed as decrease in vinblastine IC50 at 5 ug/mL after 72 hrs by SRB assay; format: cell-based; in short: as §2
[8] = test system: MDR; test: Inhibition of MDR in vinblastine-sensitive human MCF7 cells assessed as decrease in vinblastine IC50 at 5 ug/mL after 72 hrs by SRB assay; format: cell-based; in short: as §2
[9] = test system: MDR; test: Inhibition of MDR in drug-sensitive human MCF7 cells assessed as decrease in vinblastine IC50 at 5 ug/mL after 72 hrs by SRB assay; format: cell-based; in short: as §2

With `C/C=C(\C)C(=O)O[C@H]1[C@@H]2O[C@H]3[C@H](O[C@@H](CCC)CCCCCCCCCC(=O)O[C@@H]4[C@@H](O)[C@H](C)O[C@@H](O[C@@H]5[C@@H](O[C@@H]6O[C@@H](C)[C@H](O)[C@@H](O)[C@H]6O)[C@H](O[C@H]([C@H]1O)[C@H](C)O2)O[C@H](C)[C@H]5OC(=O)/C(C)=C/C)[C@@H]4O)O[C@H](C)[C@@H](O)[C@@H]3O` [ALBINOSIDE II] the IC50 [1] was > 20 µg/mL, the IC50 [2] was > 20 µg/mL and the IC50 [3] was > 20 µg/mL. For the same molecule, the fold change (FC) [4] was 2.6, the fold change (FC) [5] was 1.3 and the fold change (FC) [6] was 1.9.
In the case of `C/C=C(\C)C(=O)O[C@H]1[C@H](O[C@H]2[C@@H]3O[C@H]4[C@H](O[C@@H](CCCCC)CCCCCCCCCC(=O)O[C@H]2[C@H](O)[C@@H](CO[C@@H]2O[C@H](C)[C@@H](O)[C@H](OC(=O)/C(C)=C/C)[C@H]2O[C@@H]2O[C@@H](C)[C@H](O)[C@@H](O)[C@H]2O)O3)O[C@H](C)[C@@H](O)[C@@H]4O)O[C@@H](C)[C@H](O)[C@H]1O` [ALBINOSIDE III], the IC50 [1] is reported as > 20 µg/mL, the IC50 [2] is reported as > 20 µg/mL and the IC50 [3] is reported as > 20 µg/mL. The fold change (FC) [4] was > 2140, the fold change (FC) [5] was > 1690 and the fold change (FC) [6] was > 73.4.
`COC(=O)[C@H]1[C@H]2C[C@@H]3c4[nH]c5cc(OC)ccc5c4CCN3C[C@H]2C[C@@H](OC(=O)c2cc(OC)c(OC)c(OC)c2)[C@@H]1OC` showed a fold change (FC) [7] of 4.4, a fold change (FC) [8] of 29.2 and a fold change (FC) [9] of 15.7.
`CC[C@]1(O)C[C@@H]2CN(CCc3c([nH]c4ccccc34)[C@@](C(=O)OC)(c3cc4c(cc3OC)N(C)[C@H]3[C@@](O)(C(=O)OC)[C@H](OC(C)=O)[C@]5(CC)C=CCN6CC[C@]43[C@@H]65)C2)C1` [VINBLASTINE] gave an IC50 [2] of 0.047 µg/mL (≈ 0.058 µM) and an IC50 [3] of 1.37 µg/mL (≈ 1.69 µM).
In the case of `CCC[C@H]1CCCCCCCCCC(=O)O[C@H]2[C@H](O[C@H]3[C@H](OC[C@H]4O[C@@H](O[C@H]5[C@H](O1)O[C@H](C)[C@@H](O)[C@@H]5O)[C@H](O[C@@H]1O[C@@H](C)[C@H](OC(C)=O)[C@@H](O)[C@H]1O)[C@@H](O)[C@@H]4O)O[C@H](C)[C@@H](O)[C@@H]3O)O[C@@H](C)[C@H](OC(=O)[C@H](C)[C@@H](C)O)[C@H]2O` [ALBINOSIDE I], the IC50 [1] is reported as > 20 µg/mL, the IC50 [2] is reported as > 20 µg/mL and the IC50 [3] is reported as > 20 µg/mL. The fold change (FC) [4] was 3.1, the fold change (FC) [5] was 4.2 and the fold change (FC) [6] was 2.1.

Source: ChEMBL document CHEMBL2146413, “Mammalian multidrug resistance lipopentasaccharide inhibitors from Ipomoea alba seeds” (J Nat Prod, 2012)
